Data reported in ChEMBL document CHEMBL3407395, “Synthesis, characterization, and optimization for in vivo delivery of a nonselective isopeptidase inhibitor as new antineoplastic agent” (J Med Chem, 2015).
The source made the active and inactive calls. No cut-off for these calls is given here.

Columns and labels:
[1] = Cytotoxicity against human U87MG cells after 48 hrs by resazurin assay; assay type: functional, cell-based, U-87MG ATCC; conditions: U-87 MG
In short: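 U87MG glioblastoma cells treated with compounds; viability read by resazurin 48 h after treatment. IC50 from triplicate experiments, reported as mean and s.d.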

T98G [2] = test: Induction of necrosis in human T98G cells at 0.6 to 10 uM after 24 hrs by trypan blue assay; assay type: functional, cell-based
In short: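 T98G cells exposed 24 h to the listed concentrations. Cell death was scored as percent of trypan blue-positive cells.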

T98G [3] = test: Induction of apoptosis in human T98G cells assessed as caspase activation at 0.6 to 10 uM after 24 hrs by rhodamine-based fluorescence assay; assay type: functional, cell-based
In short: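 U87MG or T98G cells exposed 24 h to the listed concentrations. Caspase activity was read as relative fluorescence units from the rhodamine 110 bis-(N-Z-L-aspartyl-L-glutamyl-L-valyl-aspartic acid amide) fluorogenic substrate.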

T98G [4] = test: Induction of cell death in human T98G cells at 4.2 to 18.4 uM after 24 hrs by trypan blue assay in presence of zVAD-fmk; assay type: functional, cell-based
A-375 [5] = test: Cytotoxicity against human A375 cells after 48 hrs by resazurin assay; assay type: functional, cell-based; conditions: A-375, 48 h
A549 [6] = test: Cytotoxicity against human A549 cells after 48 hrs by resazurin assay; assay type: functional, cell-based; conditions: A549, 48 h
A549 [7] = test: Induction of cell death in human A549 cells assessed as stabilization of p53 at 2.5 to 10 uM after 24 hrs by immunoblot assay; assay type: functional, cell-based
In short: (§1)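 A549 cells dosed at three levels (2.5, 5, 10 µM or 1, 2.5, 5 µM depending on inhibitor); lysates made after 24 h. Immunoblots probed poly-ubiquitin, p53 and Noxa, quantified by densitometry; mean of two experiments.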

A549 [8] = test: Induction of cell death in human A549 cells assessed as accumulation of Noxa at 1 to 5 uM after 24 hrs by immunoblot assay; assay type: functional, cell-based; in short: as §1
A-375 [9] = test: Induction of cell death in human A375 cells at 2.5 to 10 uM after 48 hrs by trypan blue assay; assay type: functional, cell-based
In short: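 A549 or A375 cells treated 48 h with 2.5–10 µM. Cell death was scored by trypan blue exclusion as a function of concentration.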

A549 [10] = test: Induction of cell death in human A549 cells at 10 uM after 24 to 72 hrs by trypan blue assay; assay type: functional, cell-based
In short: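 A549 cells given 10 µM for 24–72 h. Cell death was scored by trypan blue at each time point.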

A549 [11] = test: Induction of cell death in human A549 cells assessed as accumulation of poly-ubiquitinated proteins at 10 uM after 48 hrs by immunoblot assay; assay type: functional, cell-based
In short: (§2)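 A549 cells grown in normal or A375-conditioned medium, treated with 10 µM. Immunoblots probed poly-ubiquitin accumulation, p53 stabilization and Noxa induction.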

A549 [12] = test: Induction of cell death in human A549 cells assessed as accumulation of Noxa at 10 uM after 48 hrs by immunoblot assay; assay type: functional, cell-based; in short: as §2
A-375 [13] = test: Induction of cell death in human A375 cells assessed as Noxa induction at 10 uM after 24 hrs by immunoblot assay; assay type: functional, cell-based

SMILES: O=C1/C(=C/c2ccc([N+](=O)[O-])cc2)CC(O)C/C1=C\c1ccc([N+](=O)[O-])cc1 (stereo not drawn)
- IC50 [1]: 4.62 µM
- Activity (T98G [2]): Active
- Activity (T98G [3]): Active
- Activity (T98G [4]): inactive
- IC50 (A-375 [5]): 6.1 µM
- IC50 (A549 [6]): 16 µM
- Activity (A549 [7]): Active
- Activity (A549 [8]): Active
- Activity (A-375 [9]): Active
- Activity (A549 [10]): Active
- Activity (A549 [11]): Active
- Activity (A549 [12]): Active
- Activity (A-375 [13]): Active
